Assay results from the EternaBench riboswitch data.

System: MS2 coat protein
Assay: apparent Kd, MS2 coat protein; higher = weaker binding; RNA-MaP array; FMN 200 µM where present
Procedure, shortened: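 Green signal was scaled to red-channel RNA signal and control-cluster median Fmax, and the apparent Kd was taken as the median of filtered per-cluster binding-curve fits. The binding series used SNAP-549-labelled MS2 coat protein from 0.7 or 1.5 nM, doubling to 3 µM, on designs transcribed by stalled E. coli RNA polymerase on Illumina sequencing-chip clusters. Each series ran without and then with constant ligand in 100 mM Tris-HCl pH 7.5, 80 mM KCl, 4 mM MgCl2, BSA, DTT, yeast tRNA and Tween-20.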

[1] = designed as: OFF switch for flavin mononucleotide, no ligand
[2] = ligand present: flavin mononucleotide, designed as: OFF switch for flavin mononucleotide
[3] = designed as: ON switch for flavin mononucleotide, no ligand
[4] = ligand present: flavin mononucleotide, designed as: ON switch for flavin mononucleotide

| Sequence | apparent Kd [1] | apparent Kd [2] | apparent Kd [3] | apparent Kd [4] |
| --- | --- | --- | --- | --- |
| UAAACGUUCUAGAAGGUGCAUUUGUUAAACAAGCAAGGAUAUAGACAUGAGGAUCACCCAUGUCUAUUAGACAUCGGCCUACUU | 5.75 nM | 5.39 nM | – | – |
| GAUUGUUUUUAGAAGGUGCCGACGAGAGUCGCAACAUGAGGAUCACCCAUGUGUCGGUGACGACGCAAGGAUAUGGAGGUGGUU | – | – | 174 nM | 79.8 nM |
| AAUUAUUUACAGAAGGAGUAAGAUUAUGUAUUACUAGGAUAUGUUCACAUGAGGAUCACCCAUGUCAUUGUAGGUUUUAUAUGU | 10.8 nM | 8.19 nM | – | – |
| AGCGAACAGGCUAACAUGAGGAUCACCCAUGUGGACUCAUGGUAGGAUAUCGGGAAGGAGGAAACCGAGAAGGGCCGGUGAGCC | – | – | 440 nM | 229 nM |
| UGUGCAGAAGGAUAUGCGUAAUGGCCGUGAGGCCUAGAUCUACAUGAGGAUCACCCAUGUAGAAGGUCUGUACU | 16.6 nM | 16.4 nM | – | – |
| UGUGCGUUGAUCUUCGAUCGUUGUACAUGAGGAUCACCCAUGUAGGAUAUUCUAAGACGCAGAUAGGAGAAGGACAUUGGUUUU | 10.1 nM | 17.6 nM | – | – |
| GCGGUGAUCCUAGCUCACAUGAGGAUCACCCAUGUGCAGUUCAAGGAUAUACGUUGCCGCUCCGCGUAGAAGGUGAACUCGCUA | 43 nM | 44.1 nM | – | – |
| GCACUGGAUGUAGGAUAUCAGGACGAUAAGUCCUGAGAAGGACAUGAGGAUCACCCAUGUAACUCAUAACCAGUGCAUAAUAUA | 15 nM | 24.8 nM | – | – |
| CGCAACAUACAGAAGGAGUAAAGGAGAAGUGUACUAGGAUAUGUUAACAUGAGGAUCACCCAUGUCGUUUGGGAUUUUGUUGCG | 383 nM | 99.3 nM | – | – |
| CCGAAACCUCAGAAGGACCACAUGAGGAUCACCCAUGUCAAGCAAAACGGUAGGAUAUGAGGGAAAAGUCGAUAUACCCGACAG | – | – | 7.84 nM | 3.93 nM |
| GUAAAGUGAGGAUAUGGUAAAUUAAUUAUUUAGUAAUUAAUCCAGAAGGCACAUGAGGAUCACCCAUGUAAAUG | 30.7 nM | 51.4 nM | – | – |
| CCAAUAAGCCAAGGAUAUCAGCCGGGUACGAGGUGAGAAGGUGGCCGAGGGAAUUACGGACAUGAGGAUCACCCAUGUACCCGU | – | – | 4.98 nM | 4.21 nM |
| GAGUCGAGUAAUAAAUAAGAUCUACAUGAGGAUCACCCAUGUAAGGAUAUGCAGUGGAAUACACUGCAGAAGGUACAUCUCGAC | 15.1 nM | 33.4 nM | – | – |
| CUUUAUAAUACCUCAUGUACAUGAGGAUCACCCAUGUUAACUAAGGAUAUAUAUAAAUUAAUAAUGUAGAAGGUAGUACUAUUU | 17.3 nM | 14.8 nM | – | – |
| AUUGUGUGAGGAUAUUAGUAGUAAAUGAAUAAAAUUAUUACUGAGAAGGCACAUGAGGAUCACCCAUGUUCCUU | 19.1 nM | 138 nM | – | – |
| UUGGACGUCGUAGGAGAUGUAGGAUAUUCCUACAUGAGGAUCACCCAUGUUGACAUGGAAGAAGGACAGAAGGACGAUGUCCAU | – | – | 294 nM | 8.27 nM |
| CUUUUGUGAGGAUAUUAGUAGUAAAUAAAUAAAAUUACUACUGAGAAGGCACAUGAGGAUCACCCAUGUUCCUC | 33.7 nM | 317 nM | – | – |
| GUUCCACAUGAGGAUCACCCAUGUGAGGAUAUGGAUUCGCUGGCCGUAGCCAGUGGAUCCAGAAGGCGCGUGAU | 77.4 nM | 96.6 nM | – | – |
| GUAGUGUAUGUAGGAUAUGUGAAGGAAACAUUUACAGAAGGACAUGAGGAUCACCCAUGUAUUUCAGUCACCAAUGUGACUGAU | 24.7 nM | 43.4 nM | – | – |
| GUCAAGUGAGGAUAUGAUUGUACAACAGACUAGCGUCUGCAUCAGAAGGCACAUGAGGAUCACCCAUGUUUGUC | 19.6 nM | 16.2 nM | – | – |
| AGAUAGUCAGGAUAUACGUGGAUGGAACACUUAUUUCCACUACAUGAGGAUCACCCAUGUAGAAGGGACUAUCA | 17.8 nM | 17.8 nM | – | – |

| Sequence | apparent Kd [1] | apparent Kd [2] | apparent Kd [3] | apparent Kd [4] |
| --- | --- | --- | --- | --- |
| UGAGCCUCGUGAGGAUAUACAUGAGGAUCACCCAUGUAAUAAAGUGAGCGGAGGAAACUCCGAAUGUAGAAGGCACGAGGCUCA | 26 nM | 186 nM | – | – |
| GCACUUAGAGUUGAACCGUUACUAACAUGAGGAUCACCCAUGUAGGAUAUGCUAAUAGUAUUGAAGCAGAAGGACACUAAGUGC | 5.46 nM | 5.88 nM | – | – |
| UCAUCAAAUUGAACAUGAGGAUCACCCAUGUAGGAUUAGCCACAGGAUAUCCGUGCUAGAAUGUGGGAGAAGGGUGGUCACUCC | – | – | 334 nM | 64.5 nM |
| UUUACAUUACGAGGAUAUCAUUUAUUUCAUGUUUGAGAAGGCGUUUUUUUUAUUACCUUACAUGAGGAUCACCCAUGUUUCUUU | – | – | 35.8 nM | 21.8 nM |
| AGUACCAUGUAGAAGGGAUAUCUGAUUCAGAUAUCAGGAUAUACAUGAGGAUCACCCAUGUAAAUGUACUCCAGGAAACUGGAA | 18 nM | 48 nM | – | – |
| UUUAGUUGCGGGCAGGAUAUGUAUUAAAAUACAUGAGGAUCACCCAUGUGUGGGUAUAACACCCAACAGAAGGGCCAAUCGCGAC | – | – | 132 nM | 18.3 nM |
| CGAGAUACGCUCGACCGAAAGGUACAUGAGGAUCACCCAUGUAGAAGGCGAUCCGCAACUCGGAUUGAGGAUAUAUACUACACA | 31.8 nM | 24.4 nM | – | – |
| GAGAGAGGGUGAGGAUAUUCAGUAAUAAUGAUAGAAGAAGGCACAGACAUGAGGAUCACCCAUGUGGGAAUAAUCCAGAGAGAG | – | – | 182 nM | 207 nM |
| UCCCUUGCUGGAGGAUAUCGCACAUGAGGAUCACCCAUGUCGGCACUCGGGCGCAUCCUCUUGGACGAGAAGGCCAGGAGGUAC | 179 nM | 79.4 nM | – | – |
| GCAUCGCAUGUCAGGAUAUGCUGUACCUUGGUACAGCAGAAGGGACAUGAGGAUCACCCAUGUGCCUAUGAUGC | 39.7 nM | 353 nM | – | – |
| AUGUUACAUGAGGAUCACCCAUGUGAGGAUAUGUGUAUCCCUAAAAAAGUGUGGGACCAUAGAAGGUACUUGGA | 59.2 nM | 58.6 nM | – | – |
| GGGCCCGGAGGAUAUACAUGAGGAUCACCCAUGUAGGGCCCGGGUAUUCCCGGGUUUUGUAGAAGGCCGGGCCC | – | 30.1 nM | – | – |
| AUAUCUUACCAAGGAUAUUUAAGAUUUGUGUAGACAUGAGGAUCACCCAUGUGGCGUUAGUCACGGGAGAAGGUGGUUUGAUAU | – | – | 140 nM | 648 nM |
| UUGGACGUCGUAGGAUAUGUAGGAUAUUCCUACAUGAGGAUCACCCAUGUUGACAUGGUAGAAGGACAGAAGGACGAUGUCCAU | – | – | 423 nM | 53.4 nM |
| CCACCUCCUGAGGAUAUUGCAUCACCCGACUGAUAAGAAGGCAGAACAUGAGGAUCACCCAUGUGGGUACUCCC | 82.5 nM | 77.2 nM | – | – |
| ACAUACAUUCGAGGAUAUCGGUGAUUAAUUUUACGAGAAGGCGAUAUAAGAUUUAAUAUUUUAGACAUGAGGAUCACCCAUGUA | – | – | 27.6 nM | 22.7 nM |
| AAACAUGUCCGAGGAUAUCUAGAAACAUUUUUAAGAGAAGGCGGACAUGAGGAUCACCCAUGUCUCUCCUCAUCAAAUCCAAGU | 15.6 nM | 68 nM | – | – |
| GUCAGCUCGUUAGGAUAUACAACACUGCUUCGGCAGUGUAUUAAGAUCACAUGAGGAUCACCCAUGUAGAAGGCACGAGCUGAU | 8.16 nM | 29.5 nM | – | – |
| GUUAGCGCAGGAUAUACAUGAGGAUCACCCAUGUCCUCAUGCGUUAAAGAGGUGAUCCGUAGAAGGGUGUAAAC | 180 nM | 250 nM | – | – |
| ACAUAAAUUCGAGGAUAUCGGUGAUAUAAUUUACGAGAAGGCGAUAAAAGUUGUAAACUUAUAGACAUGAGGAUCACCCAUGUA | – | – | 34.8 nM | 34 nM |
| GGUAAACAUGAGGAUCACCCAUGUAAUAAUAUGGGAGGAUAUGGGAAUUAAUUAAUUAAACCAGAAGGCCUAAUUG | – | – | 216 nM | 25.6 nM |
